Laboratory results as given in ChEMBL document CHEMBL5724801, “EUbOPEN Chemogenomics Library - Multiplex” (2024).
Where “and” joins values, the source holds several entries; their conditions need not be identical. Equal entries are not always repeated.

Tested on: U2OS
Experiment: Multiplex assay against U2OS
Format: toxicity, cell-based
Conditions: human
Procedure, shortened: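 Cells were classed with CellPathfinder machine-learning gating, first as Hoechst high-intensity objects or normal cells, then (normal cells) as healthy, pyknosed or fragmented nuclei, and finally (pyknosed cells) as mitotic or apoptotic. Staining of live cells at seeding used Hoechst33342, BioTracker Green Microtubule Cytoskeleton Dye, MitoTracker Red and Annexin V Alexa Fluor 680, with imaging on a CQ1 microscope at 37°C and 5% CO2 after compound addition. Tubulin, mitochondrial-mass and membrane-permeability phenotypes are per cents of healthy-nucleus cells.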

[1] = 12 h, 1 µM, compound concentration 1 uM
[2] = 12 h, 10 µM, compound concentration 10 uM
[3] = 24 h, 1 µM, compound concentration 1 uM
[4] = 24 h, 10 µM, compound concentration 10 uM
[5] = 48 h, 1 µM, compound concentration 1 uM
[6] = 48 h, 10 µM, compound concentration 10 uM

## CC/C(=C(\c1ccc(O)cc1)c1ccc(OCCN(C)C)cc1)c1ccccc1 [AFIMOXIFENE]
[1]
  Population Fragmented Nuclei (%): 0.84% and 5.44%
  Population Healthy Nuclei (%): 90.45% and 83.67%
  Population Hoechst High Intensity Objects (%): 0%
  Population Membrane Permeable-Phenotype (%): 4.07%
  Population Mitochondria Different-Phenotype (%): 0.62% and 4.88%
  Population Mitotic Cells (%): 51.61% and 87.5%
  Population Normal (%): 100%
  Population Pyknosed Nuclei (%): 8.71% and 10.88%
  Population Tubulin-Different-Phenotype (%): 2.48% and 1.63%
  Total Cell Count: 356 and 147
[2]
  Population Apoptotic (%): 35.09% and 27.27%
  Population Fragmented Nuclei (%): 2.04% and 0.59%
  Population Healthy Nuclei (%): 78.57% and 73.37%
  Population Hoechst High Intensity Objects (%): 0%
  Population Membrane Permeable-Phenotype (%): 0.43% and 5.65%
  Population Mitotic Cells (%): 64.91% and 72.73%
  Population Normal (%): 100%
  Population Pyknosed Nuclei (%): 19.39% and 26.04%
  Population Tubulin-Different-Phenotype (%): 5.63% and 4.84%
  Total Cell Count: 294 and 169
[3]
  Population Apoptotic (%): 53.06% and 20%
  Population Fragmented Nuclei (%): 1.85% and 5.11%
  Population Healthy Nuclei (%): 88.09% and 83.52%
  Population Hoechst High Intensity Objects (%): 0%
  Population Membrane Permeable-Phenotype (%): 0.93% and 2.04%
  Population Mitochondria Different-Phenotype (%): 0.7% and 6.12%
  Population Mitotic Cells (%): 46.94% and 80%
  Population Normal (%): 100%
  Population Pyknosed Nuclei (%): 10.06% and 11.36%
  Population Tubulin-Different-Phenotype (%): 2.04%
  Total Cell Count: 487 and 176
[4]
  Population Apoptotic (%): 33.75% and 23.46%
  Population Fragmented Nuclei (%): 2.3%
  Population Healthy Nuclei (%): 77.24% and 56.72%
  Population Hoechst High Intensity Objects (%): 0%
  Population Membrane Permeable-Phenotype (%): 0.99% and 3.51%
  Population Mitotic Cells (%): 66.25% and 76.54%
  Population Normal (%): 100%
  Population Pyknosed Nuclei (%): 20.46% and 40.3%
  Population Tubulin-Different-Phenotype (%): 7.95% and 3.51%
  Total Cell Count: 391 and 201
[5]
  Population Apoptotic (%): 41.05% and 54.05%
  Population Fragmented Nuclei (%): 1.6% and 5.32%
  Population Healthy Nuclei (%): 87.51% and 81.56%
  Population Hoechst High Intensity Objects (%): 0%
  Population Membrane Permeable-Phenotype (%): 1.18% and 2.61%
  Population Mitochondria Different-Phenotype (%): 0.26% and 4.78%
  Population Mitotic Cells (%): 58.95% and 45.95%
  Population Normal (%): 100%
  Population Pyknosed Nuclei (%): 10.88% and 13.12%
  Population Tubulin-Different-Phenotype (%): 0.79% and 1.74%
[6]
  Population Apoptotic (%): 43.75% and 40.78%
  Population Fragmented Nuclei (%): 4.78% and 5.95%
  Population Healthy Nuclei (%): 74.84% and 55.76%
  Population Hoechst High Intensity Objects (%): 0%
  Population Membrane Permeable-Phenotype (%): 2%
  Population Mitotic Cells (%): 56.25% and 59.22%
  Population Normal (%): 100%
  Population Pyknosed Nuclei (%): 20.38% and 38.29%
  Population Tubulin-Different-Phenotype (%): 7.66% and 8.67%
  Total Cell Count: 628 and 269

## O=c1cccc2n1C[C@@H]1CNC[C@H]2C1 [CYTISINICLINE]
[1]
  Population Apoptotic (%): 31.43% and 36.84%
  Population Fragmented Nuclei (%): 0.94% and 1.67%
  Population Healthy Nuclei (%): 90.87% and 87.78%
  Population Hoechst High Intensity Objects (%): 0%
  Population Membrane Permeable-Phenotype (%): 1.29% and 1.9%
  Population Mitochondria Different-Phenotype (%): 0% and 5.06%
  Population Mitotic Cells (%): 68.57% and 63.16%
  Population Normal (%): 100%
  Population Pyknosed Nuclei (%): 8.2% and 10.56%
  Population Tubulin-Different-Phenotype (%): 1.29% and 0%
  Total Cell Count: 427 and 180
[2]
  Population Apoptotic (%): 50%
  Population Fragmented Nuclei (%): 0.98% and 7.59%
  Population Healthy Nuclei (%): 90.71% and 82.28%
  Population Hoechst High Intensity Objects (%): 0%
  Population Membrane Permeable-Phenotype (%): 1.35% and 0.77%
  Population Mitochondria Different-Phenotype (%): 0% and 6.92%
  Population Mitotic Cells (%): 50%
  Population Normal (%): 100%
  Population Pyknosed Nuclei (%): 8.31% and 10.13%
  Population Tubulin-Different-Phenotype (%): 1.62% and 1.54%
  Total Cell Count: 409 and 158
[3]
  Population Apoptotic (%): 30.23% and 40%
  Population Fragmented Nuclei (%): 2.82% and 2.92%
  Population Healthy Nuclei (%): 89.59% and 86.67%
  Population Hoechst High Intensity Objects (%): 0%
  Population Membrane Permeable-Phenotype (%): 1.18% and 2.4%
  Population Mitochondria Different-Phenotype (%): 0% and 2.4%
  Population Mitotic Cells (%): 69.77% and 60%
  Population Normal (%): 100%
  Population Pyknosed Nuclei (%): 7.58% and 10.42%
  Population Tubulin-Different-Phenotype (%): 0.59% and 0.96%
  Total Cell Count: 567 and 240
[4]
  Population Apoptotic (%): 32.61% and 45%
  Population Fragmented Nuclei (%): 0.88% and 4.81%
  Population Healthy Nuclei (%): 91.01% and 85.58%
  Population Hoechst High Intensity Objects (%): 0.18% and 0%
  Population Membrane Permeable-Phenotype (%): 0.97% and 1.69%
  Population Mitochondria Different-Phenotype (%): 0% and 3.37%
  Population Mitotic Cells (%): 67.39% and 55%
  Population Normal (%): 99.82% and 100%
  Population Pyknosed Nuclei (%): 8.11% and 9.62%
  Population Tubulin-Different-Phenotype (%): 2.13% and 1.69%
  Total Cell Count: 568 and 208
[5]
  Population Apoptotic (%): 42.86% and 41.18%
  Population Fragmented Nuclei (%): 3.85% and 0.73%
  Population Healthy Nuclei (%): 89.27% and 86.8%
  Population Hoechst High Intensity Objects (%): 0% and 0.49%
  Population Membrane Permeable-Phenotype (%): 0.8% and 1.41%
  Population Mitochondria Different-Phenotype (%): 0.1% and 3.1%
  Population Mitotic Cells (%): 57.14% and 58.82%
  Population Normal (%): 100% and 99.51%
  Population Pyknosed Nuclei (%): 6.89% and 12.47%
  Population Tubulin-Different-Phenotype (%): 0.6% and 0.56%
  Total Cell Count: 1118 and 411
[6]
  Population Apoptotic (%): 42.39% and 63.89%
  Population Fragmented Nuclei (%): 3.71% and 1.13%
  Population Healthy Nuclei (%): 87.55% and 88.7%
  Population Hoechst High Intensity Objects (%): 0%
  Population Membrane Permeable-Phenotype (%): 0.65% and 2.23%
  Population Mitochondria Different-Phenotype (%): 0.11% and 0.96%
  Population Mitotic Cells (%): 57.61% and 36.11%
  Population Normal (%): 100%
  Population Pyknosed Nuclei (%): 8.75% and 10.17%
  Population Tubulin-Different-Phenotype (%): 1.19% and 0.64%
  Total Cell Count: 1052 and 354
